Consider twelve molecules from ChEMBL document CHEMBL3616447, “Identification of novel PARP-1 inhibitors: Drug design, synthesis and biological evaluation” (Bioorg Med Chem Lett, 2015).

The subject of test [1] is MCF7. Briefly: Anticancer activity against human MCF7 cells after 96 hrs by MTT assay. Particulars: MCF7, 96 h. Type of test: functional. The gist of the method: (§1)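 Human breast cancer lines: MCF-7 (wild type) and MDA-MB-436 (naturally carrying BRCA1 mutations, BRCA1-deficient). Cytotoxicity reported as CC50 in μM.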
For test [2], the target named is Poly [ADP-ribose] polymerase 1 (Homo sapiens, UniProt P09874). Briefly: Inhibition of PARP1 (unknown origin).
Sequence of Poly [ADP-ribose] polymerase 1 (P09874 whole entry): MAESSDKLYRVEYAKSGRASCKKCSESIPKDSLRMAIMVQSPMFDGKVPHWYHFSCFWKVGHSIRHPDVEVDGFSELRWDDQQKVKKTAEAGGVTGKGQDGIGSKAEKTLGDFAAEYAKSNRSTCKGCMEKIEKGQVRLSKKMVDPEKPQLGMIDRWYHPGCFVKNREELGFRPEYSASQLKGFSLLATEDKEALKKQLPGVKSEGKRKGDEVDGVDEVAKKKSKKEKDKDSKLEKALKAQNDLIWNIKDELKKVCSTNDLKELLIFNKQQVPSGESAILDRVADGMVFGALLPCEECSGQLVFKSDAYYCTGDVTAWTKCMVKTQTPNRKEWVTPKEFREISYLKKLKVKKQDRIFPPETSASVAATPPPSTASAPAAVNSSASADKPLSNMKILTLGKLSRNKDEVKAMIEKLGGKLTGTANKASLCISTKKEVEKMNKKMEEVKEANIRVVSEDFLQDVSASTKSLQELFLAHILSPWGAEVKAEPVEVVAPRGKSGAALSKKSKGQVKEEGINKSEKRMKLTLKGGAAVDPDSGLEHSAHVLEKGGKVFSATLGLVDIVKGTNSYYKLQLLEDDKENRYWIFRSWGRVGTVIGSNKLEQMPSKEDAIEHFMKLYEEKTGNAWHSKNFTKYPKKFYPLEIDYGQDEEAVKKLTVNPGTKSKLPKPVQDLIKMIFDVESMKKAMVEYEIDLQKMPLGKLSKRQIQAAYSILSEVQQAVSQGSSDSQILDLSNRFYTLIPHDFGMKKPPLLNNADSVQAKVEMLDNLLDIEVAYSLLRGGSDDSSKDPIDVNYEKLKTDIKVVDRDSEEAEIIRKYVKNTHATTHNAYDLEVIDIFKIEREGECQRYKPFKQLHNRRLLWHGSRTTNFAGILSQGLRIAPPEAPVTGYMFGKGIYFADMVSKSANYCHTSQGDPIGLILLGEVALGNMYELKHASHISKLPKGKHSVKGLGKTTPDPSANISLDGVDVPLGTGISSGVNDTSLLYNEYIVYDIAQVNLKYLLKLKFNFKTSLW
The nature of test [3]: Anticancer activity against human BRCA1-deficient MDA-MB-436 cells after 96 hrs by MTT assay. The following applies: MDA-MB-436, 96 h. Type of test: functional. The gist of the method:
as §1
On the technique in general: Tetrazolium assays rely on reduction of a dye to a coloured formazan, in cell work by metabolically active cells.

Regarding `CNCc1ccc(-c2[nH]c3cccc4c3c2C(=O)NNC4=O)cc1`, the CC50 in test [1] stood at 83.1 µM; in test [3] it was 11.3 µM. This molecule showed an IC50 in test [2] of 2.7 µM.

For the molecule `CCCNCc1ccc(-c2[nH]c3cccc4c3c2C(=O)NNC4=O)cc1`, in test [1], the midpoint of cytotoxicity, the CC50, lay at 101 µM.

As to `CC(C)NCc1ccc(-c2[nH]c3cccc4c3c2C(=O)NNC4=O)cc1`, the CC50 came out at 40.7 µM in test [1] and 55.7 µM in test [3]. The same molecule came in with an IC50 in test [2] of 11.3 µM.

For `CCCCNCc1ccc(-c2[nH]c3cccc4c3c2C(=O)NNC4=O)cc1`, the values for the CC50 in test [1] and in test [3] were 18 µM and 18.9 µM, respectively. In addition, half-maximal inhibition in test [2] (IC50) required 0.25 µM.

For the molecule `CNCc1ccc(-c2[nH]c3cc(F)cc4c3c2C(=O)NNC4=O)cc1`, the CC50 in test [1] came to 65.3 µM; in test [3], 56.2 µM. Moreover, the IC50 in test [2] was found to be 0.00664 µM.

With `CCCNCc1ccc(-c2[nH]c3cc(F)cc4c3c2C(=O)NNC4=O)cc1`, the values for the CC50 in test [1] and in test [3] were 25.9 µM and 5.45 µM, respectively. The molecule also had an IC50 in test [2] of 0.0035 µM.

`CCCCNCc1ccc(-c2[nH]c3cc(F)cc4c3c2C(=O)NNC4=O)cc1` displayed a 50% inhibitory concentration (IC50) in test [2] of 0.00242 µM. Moreover, the CC50 in test [3] was 114 µM.

Regarding `CNCc1ccc(-c2cc3c4c(c[nH]c4c2)C(=O)NNC3=O)cc1`, the CC50 in test [1] was determined as 1240 µM.

In the case of `CCCNCc1ccc(-c2cc3c4c(c[nH]c4c2)C(=O)NNC3=O)cc1`, the values for the CC50 in test [1] and in test [3] were 5560 µM and 112 µM, respectively. This molecule also came in with an IC50 in test [2] of 0.138 µM.

For `CC(C)NCc1ccc(-c2cc3c4c(c[nH]c4c2)C(=O)NNC3=O)cc1`, the CC50 worked out at 1920 µM in test [1] and 105 µM in test [3]. In test [2], this molecule gave an IC50 of 0.465 µM.

For the molecule `CCCCNCc1ccc(-c2cc3c4c(c[nH]c4c2)C(=O)NNC3=O)cc1`, the CC50 was found to be 237 µM in test [1] and 68.8 µM in test [3]. This molecule came in with an IC50 in test [2] of 0.0354 µM.

As for `CNCc1ccc(-c2[nH]c3cc(F)cc4c3c2CCNC4=O)cc1` [RUCAPARIB], the results for the CC50 in test [1] and in test [3] were 19.5 µM and 3 µM, respectively.

The CC50 is the concentration at which the toxic effect on the cells reaches its halfway point. Broadly, the IC50 is the concentration at which inhibition is half-maximal. Higher therefore signals lower potency.
